Data from ChEMBL document CHEMBL3763086, “Salicylanilide N-monosubstituted carbamates: Synthesis and in vitro antimicrobial activity” (2016).
In brackets after ≈: the same amount, converted by molar mass.

Legend:
Assay type in all cases: functional
Nakaseomyces glabratus [1] = assay: Antifungal activity against Candida glabrata 20/I after 24 hrs by microbroth dilution method
[2] = test system: Trichophyton mentagrophytes; assay: Antifungal activity against Trichophyton mentagrophytes 445 after 120 hrs by microbroth dilution method; conditions: Trichophyton mentagrophytes, 445, 120 h
Pichia kudriavzevii [3] = assay: Antifungal activity against Candida krusei E28 after 24 hrs by microbroth dilution method; conditions: E28, 24 h
Pichia kudriavzevii [4] = assay: Antifungal activity against Candida krusei E28 after 48 hrs by microbroth dilution method; conditions: E28, 48 h
Candida tropicalis [5] = assay: Antifungal activity against Candida tropicalis 156 after 24 hrs by microbroth dilution method; conditions: Candida tropicalis, 156, 24 h
Candida albicans [6] = assay: Antifungal activity against Candida albicans ATCC 44859 after 48 hrs by microbroth dilution method; conditions: ATCC 44859, 48 h
Trichosporon asahii [7] = assay: Antifungal activity against Trichosporon asahii 1188 after 24 hrs by microbroth dilution method; conditions: Trichosporon asahii, 1188, 24 h
Lichtheimia corymbifera [8] = assay: Antifungal activity against Absidia corymbifera 272 after 48 hrs by microbroth dilution method; conditions: Lichtheimia corymbifera, 272, 48 h
Candida tropicalis [9] = assay: Antifungal activity against Candida tropicalis 156 after 48 hrs by microbroth dilution method; conditions: Candida tropicalis, 156, 48 h
Lichtheimia corymbifera [10] = assay: Antifungal activity against Absidia corymbifera 272 after 24 hrs by microbroth dilution method; conditions: Lichtheimia corymbifera, 272, 24 h
Nakaseomyces glabratus [11] = assay: Antifungal activity against Candida glabrata 20/I after 48 hrs by microbroth dilution method
Candida albicans [12] = assay: Antifungal activity against Candida albicans ATCC 44859 after 24 hrs by microbroth dilution method; conditions: ATCC 44859, 24 h
[13] = test system: Trichophyton mentagrophytes; assay: Antifungal activity against Trichophyton mentagrophytes 445 after 72 hrs by microbroth dilution method; conditions: Trichophyton mentagrophytes, 445, 72 h
Trichosporon asahii [14] = assay: Antifungal activity against Trichosporon asahii 1188 after 48 hrs by microbroth dilution method; conditions: Trichosporon asahii, 1188, 48 h
Staphylococcus aureus [15] = assay: Antibacterial activity against Staphylococcus aureus CCM 4516/08 after 24 hrs by microbroth dilution method; conditions: CCM 4516/08, 24 h
Method in brief: (§1)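 Microbroth dilution modified per M07-A07 in Mueller-Hinton broth, pH 7.4 (±0.2). Inoculum in sterile water adjusted to 0.5 McFarland. MIC taken as growth reduction of at least 90% (IC90) versus control, read visually and at 540 nm after 24 and 48 h incubation in the dark.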

Klebsiella pneumoniae [16] = assay: Antibacterial activity against ESBL-positive Klebsiella pneumoniae J 14368/08 after 24 hrs by microbroth dilution method; conditions: J 14368/08, 24 h; method in brief: as §1
Staphylococcus aureus [17] = assay: Antibacterial activity against methicillin-resistant Staphylococcus aureus H 5996/08 after 24 hrs by microbroth dilution method; conditions: H 5996/08, 24 h
Method in brief: (§2)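 Microdilution broth method modified after M07-A07 in Mueller-Hinton broth adjusted to pH 7.4 (±0.2). Inoculum prepared in sterile water to 0.5 McFarland (1.5 × 10^8 CFU/mL). MIC taken as growth reduction versus control (IC95 per table header), read visually and spectrophotometrically at 540 nm after 24 and 48 h incubation in the dark.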

Enterococcus sp. [18] = assay: Antibacterial activity against Enterococcus sp. J 14365/08 after 24 hrs by microbroth dilution method; conditions: J 14365/08, 24 h; method in brief: as §1
[19] = test system: Staphylococcus epidermidis; assay: Antibacterial activity against Staphylococcus epidermidis H 6966/08 after 24 hrs by microbroth dilution method; conditions: H 6966/08, 24 h; method in brief: as §1
Staphylococcus aureus [20] = assay: Antibacterial activity against methicillin-resistant Staphylococcus aureus H 5996/08 after 48 hrs by microbroth dilution method; conditions: H 5996/08, 48 h; method in brief: as §2
Enterococcus sp. [21] = assay: Antibacterial activity against Enterococcus sp. J 14365/08 after 48 hrs by microbroth dilution method; conditions: J 14365/08, 48 h; method in brief: as §1
Klebsiella pneumoniae [22] = assay: Antibacterial activity against Klebsiella pneumoniae D 11750/08 after 24 hrs by microbroth dilution method; conditions: D 11750/08, 24 h; method in brief: as §1
Klebsiella pneumoniae [23] = assay: Antibacterial activity against Klebsiella pneumoniae D 11750/08 after 48 hrs by microbroth dilution method; conditions: D 11750/08, 48 h; method in brief: as §1
[24] = test system: Staphylococcus epidermidis; assay: Antibacterial activity against Staphylococcus epidermidis H 6966/08 after 48 hrs by microbroth dilution method; conditions: H 6966/08, 48 h; method in brief: as §1
Escherichia coli [25] = assay: Antibacterial activity against Escherichia coli CCM 4517 after 24 hrs by microbroth dilution method; conditions: CCM 4517, 24 h; method in brief: as §1
Klebsiella pneumoniae [26] = assay: Antibacterial activity against ESBL-positive Klebsiella pneumoniae J 14368/08 after 48 hrs by microbroth dilution method; conditions: J 14368/08, 48 h; method in brief: as §1
Escherichia coli [27] = assay: Antibacterial activity against Escherichia coli CCM 4517 after 48 hrs by microbroth dilution method; conditions: CCM 4517, 48 h; method in brief: as §1
Staphylococcus aureus [28] = assay: Antibacterial activity against Staphylococcus aureus CCM 4516/08 after 48 hrs by microbroth dilution method; conditions: CCM 4516/08, 48 h; method in brief: as §2

Structure (SMILES)	MIC (Nakaseomyces glabratus [1])	MIC [2]	MIC (Pichia kudriavzevii [3])	MIC (Pichia kudriavzevii [4])	MIC (Candida tropicalis [5])	MIC (Candida albicans [6])	MIC (Trichosporon asahii [7])	MIC (Lichtheimia corymbifera [8])	MIC (Candida tropicalis [9])	MIC (Lichtheimia corymbifera [10])	MIC (Nakaseomyces glabratus [11])	MIC (Candida albicans [12])	MIC [13]	MIC (Trichosporon asahii [14])	MIC (Staphylococcus aureus [15])	MIC (Klebsiella pneumoniae [16])	MIC (Staphylococcus aureus [17])	MIC (Enterococcus sp. [18])	MIC [19]	MIC (Staphylococcus aureus [20])	also measured
C[C@@H]1[C@H](O)[C@@H](C)/C=C/C=C/C=C/C=C/C=C/C=C/C=C/[C@H](O[C@@H]2O[C@H](C)[C@@H](O)[C@H](N)[C@@H]2O)C[C@@H]2O[C@](O)(C[C@@H](O)C[C@@H](O)[C@H](O)CC[C@@H](O)C[C@@H](O)CC(=O)O[C@H]1C)C[C@H](O)[C@H]2C(=O)O [AMPHOTERICIN B]	0.98 µM (≈ 0.906 µg/mL)	1.95 µM (≈ 1.8 µg/mL)	1.95 µM (≈ 1.8 µg/mL)	1.95 µM (≈ 1.8 µg/mL)	1.95 µM (≈ 1.8 µg/mL)	0.49 µM (≈ 0.453 µg/mL)	0.49 µM (≈ 0.453 µg/mL)	7.81 µM (≈ 7.22 µg/mL)	1.95 µM (≈ 1.8 µg/mL)	7.81 µM (≈ 7.22 µg/mL)	1.95 µM (≈ 1.8 µg/mL)	0.12 µM (≈ 0.111 µg/mL)	1.95 µM (≈ 1.8 µg/mL)	0.98 µM (≈ 0.906 µg/mL)	–	–	–	–	–	–	–
O=C(NC12CC3CC(CC(C3)C1)C2)Oc1ccc(Cl)cc1C(=O)Nc1ccc(Br)cc1	> 125 µM	7.81 µM (≈ 3.93 µg/mL)	> 125 µM	> 125 µM	> 125 µM	> 125 µM	> 125 µM	> 125 µM	> 125 µM	> 125 µM	> 125 µM	> 125 µM	7.81 µM (≈ 3.93 µg/mL)	> 125 µM	0.98 µM (≈ 0.494 µg/mL)	31.2 µM (≈ 15.7 µg/mL)	1.95 µM (≈ 0.982 µg/mL)	> 500 µM	0.98 µM (≈ 0.494 µg/mL)	3.9 µM (≈ 1.96 µg/mL)	MIC (Enterococcus sp. [21]): > 500 µM; MIC (Klebsiella pneumoniae [22]): > 250 µM; MIC (Klebsiella pneumoniae [23]): > 250 µM; MIC [24]: 1.95 µM (≈ 0.982 µg/mL); MIC (Escherichia coli [25]): > 250 µM; MIC (Klebsiella pneumoniae [26]): 125 µM (≈ 63 µg/mL); MIC (Escherichia coli [27]): > 250 µM; MIC (Staphylococcus aureus [28]): 1.95 µM (≈ 0.982 µg/mL)
O=C(NCCc1ccccc1)Oc1ccc(Cl)cc1C(=O)Nc1ccc(F)cc1	125 µM (≈ 51.6 µg/mL)	> 500 µM	125 µM (≈ 51.6 µg/mL)	> 500 µM	> 500 µM	> 500 µM	125 µM (≈ 51.6 µg/mL)	> 500 µM	> 500 µM	> 500 µM	> 500 µM	250 µM (≈ 103 µg/mL)	> 500 µM	> 500 µM	7.81 µM (≈ 3.22 µg/mL)	> 500 µM	15.6 µM (≈ 6.45 µg/mL)	> 500 µM	15.6 µM (≈ 6.45 µg/mL)	62.5 µM (≈ 25.8 µg/mL)	MIC (Enterococcus sp. [21]): > 500 µM; MIC (Klebsiella pneumoniae [22]): > 500 µM; MIC (Klebsiella pneumoniae [23]): > 500 µM; MIC [24]: 15.6 µM (≈ 6.45 µg/mL); MIC (Escherichia coli [25]): > 500 µM; MIC (Klebsiella pneumoniae [26]): > 500 µM; MIC (Escherichia coli [27]): > 500 µM; MIC (Staphylococcus aureus [28]): 15.6 µM (≈ 6.45 µg/mL)
OC(Cn1cncn1)(Cn1cncn1)c1ccc(F)cc1F [FLUCONAZOLE]	31.2 µM (≈ 9.57 µg/mL)	125 µM (≈ 38.3 µg/mL)	125 µM (≈ 38.3 µg/mL)	250 µM (≈ 76.6 µg/mL)	> 500 µM	0.24 µM (≈ 0.0735 µg/mL)	250 µM (≈ 76.6 µg/mL)	> 500 µM	> 500 µM	> 500 µM	500 µM (≈ 153 µg/mL)	0.24 µM (≈ 0.0735 µg/mL)	7.81 µM (≈ 2.39 µg/mL)	500 µM (≈ 153 µg/mL)	–	–	–	–	–	–	–
CC1(C)S[C@@H]2[C@H](NC(=O)Cc3ccccc3)C(=O)N2[C@H]1C(=O)O [PENICILLIN G]	–	–	–	–	–	–	–	–	–	–	–	–	–	–	0.98 µM (≈ 0.328 µg/mL)	> 500 µM	62.5 µM (≈ 20.9 µg/mL)	7.81 µM (≈ 2.61 µg/mL)	250 µM (≈ 83.6 µg/mL)	125 µM (≈ 41.8 µg/mL)	MIC (Enterococcus sp. [21]): 15.6 µM (≈ 5.22 µg/mL); MIC (Klebsiella pneumoniae [22]): 500 µM (≈ 167 µg/mL); MIC (Klebsiella pneumoniae [23]): 500 µM (≈ 167 µg/mL); MIC [24]: 250 µM (≈ 83.6 µg/mL); MIC (Escherichia coli [25]): 125 µM (≈ 41.8 µg/mL); MIC (Klebsiella pneumoniae [26]): > 500 µM; MIC (Escherichia coli [27]): 125 µM (≈ 41.8 µg/mL); MIC (Staphylococcus aureus [28]): 0.98 µM (≈ 0.328 µg/mL)
